According to ChEMBL document CHEMBL4002564, “Design, synthesis and cytotoxicity studies of novel pyrazolo[1, 5-a]pyridine derivatives” (Eur J Med Chem, 2017):
The source made the active and inactive calls. The calls are words filed in the database; no cut-off is given here.

What was measured:
[1] = target: T1, Epidermal growth factor receptor (Homo sapiens, UniProt P00533); assay: Inhibition of recombinant EGFR (unknown origin) using poly (Glu4, Tyr) as substrate assessed as inhibition at 10 uM after 60 mins by ADP-glo kinase assay
T1 sequence (P00533 whole entry): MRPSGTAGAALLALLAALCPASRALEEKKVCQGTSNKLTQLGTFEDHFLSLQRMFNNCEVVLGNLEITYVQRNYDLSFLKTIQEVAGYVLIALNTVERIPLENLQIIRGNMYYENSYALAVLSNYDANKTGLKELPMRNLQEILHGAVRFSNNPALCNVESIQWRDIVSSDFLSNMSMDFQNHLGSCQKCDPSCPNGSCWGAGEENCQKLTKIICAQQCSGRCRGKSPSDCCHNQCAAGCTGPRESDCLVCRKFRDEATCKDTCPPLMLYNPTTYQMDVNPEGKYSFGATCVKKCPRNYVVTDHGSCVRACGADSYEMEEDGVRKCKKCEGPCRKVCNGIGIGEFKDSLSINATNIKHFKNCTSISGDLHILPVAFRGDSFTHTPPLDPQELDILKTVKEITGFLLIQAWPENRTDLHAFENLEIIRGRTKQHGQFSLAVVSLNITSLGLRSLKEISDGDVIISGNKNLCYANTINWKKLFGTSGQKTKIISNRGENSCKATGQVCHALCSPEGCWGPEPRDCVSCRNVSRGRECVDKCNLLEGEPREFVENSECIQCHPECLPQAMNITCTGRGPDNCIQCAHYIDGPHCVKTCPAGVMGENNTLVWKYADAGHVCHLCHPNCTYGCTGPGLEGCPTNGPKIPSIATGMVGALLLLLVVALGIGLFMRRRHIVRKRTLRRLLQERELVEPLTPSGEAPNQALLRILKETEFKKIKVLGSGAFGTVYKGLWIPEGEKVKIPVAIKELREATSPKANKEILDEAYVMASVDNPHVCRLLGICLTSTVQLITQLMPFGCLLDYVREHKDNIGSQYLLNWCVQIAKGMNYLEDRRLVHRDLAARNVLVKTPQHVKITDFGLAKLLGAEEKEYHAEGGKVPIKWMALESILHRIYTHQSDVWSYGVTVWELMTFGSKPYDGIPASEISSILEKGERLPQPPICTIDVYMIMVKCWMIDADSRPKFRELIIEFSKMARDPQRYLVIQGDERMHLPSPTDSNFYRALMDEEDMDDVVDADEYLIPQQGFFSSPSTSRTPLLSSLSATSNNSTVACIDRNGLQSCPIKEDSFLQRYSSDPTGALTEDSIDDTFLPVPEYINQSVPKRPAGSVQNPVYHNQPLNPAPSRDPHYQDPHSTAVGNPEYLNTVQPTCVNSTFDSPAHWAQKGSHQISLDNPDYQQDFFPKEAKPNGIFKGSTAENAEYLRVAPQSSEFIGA

[2] = target: T1, Epidermal growth factor receptor; assay: Inhibition of recombinant EGFR (unknown origin) using poly (Glu4, Tyr) as substrate assessed as inhibition at 100 uM after 60 mins by ADP-glo kinase assay
[3] = target: T1, Epidermal growth factor receptor; assay: Inhibition of recombinant EGFR (unknown origin) using poly (Glu4, Tyr) as substrate assessed as inhibition at 30 uM after 60 mins by ADP-glo kinase assay
[4] = target: T1, Epidermal growth factor receptor; assay: Inhibition of recombinant EGFR (unknown origin) using poly (Glu4, Tyr) as substrate assessed as inhibition at 1 uM after 60 mins by ADP-glo kinase assay
[5] = target: T1, Epidermal growth factor receptor; assay: Inhibition of recombinant EGFR (unknown origin) using poly (Glu4, Tyr) as substrate after 60 mins by ADP-glo kinase assay
In short: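 ADP-Glo luminescent assay. Each reaction held 30 ng recombinant EGFR, 5 µM ATP and 0.2 µg/µl poly(Glu4,Tyr) in tyrosine kinase buffer with a compound dilution; 60 min at ambient temperature. Stopped with ADP-Glo reagent (40 min), then kinase detection reagent, luminescence read after 30 min. Blank (no enzyme) subtracted; activity expressed as % of the 0 µM reaction. Dilutions run in duplicate.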

[6] = test system: A549; assay: Antiproliferative activity against human A549 cells at 50 uM after 48 hrs by SRB assay; assay type: functional; details: A549, 48 h, read-out: GI
[7] = test system: PC-3; assay: Antiproliferative activity against human PC3 cells at 1 uM after 48 hrs by SRB assay; assay type: functional; details: PC-3, 48 h, read-out: GI
In short: (§1)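 Cells kept in RPMI-1640 with 2 mM glutamine, 10% FBS, penicillin/streptomycin, 37°C, 5% CO2. Seeded and grown 24 h, then test material in complete medium added and incubated 48 h. Fixed with cold TCA 1 h at 4°C, stained with 0.4% SRB in 1% acetic acid for 30 min, dye dissolved in 10 mM Tris pH 10.4, OD read at 540 nm.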

[8] = test system: A549; assay: Antiproliferative activity against human A549 cells at 1 uM after 48 hrs by SRB assay; assay type: functional; details: A549, 48 h, read-out: GI
In short: as §1

[9] = test system: MCF7; assay: Induction of apoptotic bodies formation in human MCF7 cells at 50 nM after 24 hrs by DAPI staining based immunofluorescence microscopy; assay type: functional, cell-based
[10] = test system: PC-3; assay: Antiproliferative activity against human PC3 cells at 50 uM after 48 hrs by SRB assay; assay type: functional; details: PC-3, 48 h, read-out: GI
[11] = test system: MCF7; assay: Antiproliferative activity against human MCF7 cells at 1 uM after 48 hrs by SRB assay; assay type: functional; details: MCF7, 48 h, read-out: GI
In short: as §1

[12] = test system: MCF7; assay: Antiproliferative activity against human MCF7 cells at 50 uM after 48 hrs by SRB assay; assay type: functional; details: MCF7, 48 h, read-out: GI
[13] = test system: HCT-116; assay: Antiproliferative activity against human HCT116 cells at 20 uM after 48 hrs by SRB assay; assay type: functional; details: HCT-116, 48 h, read-out: GI
In short: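 Cells kept in RPMI-1640 with 2mM glutamine, 10% FBS, streptomycin and penicillin at 37°C, 5% CO2. Seeded cells grown 24 h, then exposed to compound in complete medium for 48 h. Fixed with cold TCA 1 h at 4°C, stained with 0.4% SRB 30 min, bound dye dissolved in 10mM Tris pH 10.4, OD read at 540 nm. Blank-subtracted percent growth inhibition taken against untreated cells as 100%.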

[14] = test system: HCT-116; assay: Antiproliferative activity against human HCT116 cells at 50 uM after 48 hrs by SRB assay; assay type: functional; details: HCT-116, 48 h, read-out: GI

Structure (SMILES): CCCCOC(=O)c1c(-c2ccccc2)nn2ccccc12
- inhibition [1]: 37%
- inhibition [2]: 72%
- inhibition [3]: 51%
- inhibition [4]: 16%
- IC50 [5]: 23.7 µM

Structure (SMILES): CC(=O)O[C@H]1C(=O)[C@@]2(C)[C@H]([C@H](OC(=O)c3ccccc3)[C@]3(O)C[C@H](OC(=O)[C@H](O)[C@@H](NC(=O)c4ccccc4)c4ccccc4)C(C)=C1C3(C)C)[C@]1(OC(C)=O)CO[C@@H]1C[C@@H]2O [PACLITAXEL]
- inhibition of growth at 50 µM [6]: 78%
- inhibition of growth at 1 µM [7]: 72%
- inhibition of growth at 1 µM [8]: 78%
- Activity [9]: Active
- inhibition of growth at 50 µM [10]: 72%

Structure (SMILES): COc1cccc2c1C(=O)c1c(O)c3c(c(O)c1C2=O)C[C@@](O)(C(=O)CO)C[C@@H]3O[C@H]1C[C@H](N)[C@H](O)[C@H](C)O1 [DOXORUBICIN]
- inhibition of growth at 1 µM [11]: 62%
- inhibition of growth at 50 µM [12]: 62%

Structure (SMILES): O=c1[nH]cc(F)c(=O)[nH]1 [FLUOROURACIL]
- inhibition of growth at 20 µM [13]: 58%
- inhibition of growth at 50 µM [14]: 58%
